Experiments:
[1] = target: T1, Steroid 17-alpha-hydroxylase/17,20 lyase (Homo sapiens, UniProt P05093); assay: Inhibition of human testicular 17-alpha-hydroxylase
T1 sequence (P05093 whole entry): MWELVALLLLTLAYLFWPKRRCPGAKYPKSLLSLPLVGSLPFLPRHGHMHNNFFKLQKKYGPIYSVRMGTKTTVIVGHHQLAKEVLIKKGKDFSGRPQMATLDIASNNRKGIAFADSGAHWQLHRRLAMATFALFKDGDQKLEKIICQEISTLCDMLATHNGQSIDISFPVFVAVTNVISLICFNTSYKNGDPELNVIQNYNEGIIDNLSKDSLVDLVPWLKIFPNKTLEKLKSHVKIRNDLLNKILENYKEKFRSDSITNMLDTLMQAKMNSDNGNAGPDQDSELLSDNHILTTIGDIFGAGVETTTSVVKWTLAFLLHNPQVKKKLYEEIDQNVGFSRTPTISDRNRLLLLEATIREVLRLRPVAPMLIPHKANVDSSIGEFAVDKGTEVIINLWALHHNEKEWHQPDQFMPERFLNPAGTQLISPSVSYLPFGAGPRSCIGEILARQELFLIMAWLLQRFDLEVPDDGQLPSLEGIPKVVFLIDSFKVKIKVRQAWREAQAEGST
In short: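 Human testicular microsomes (ca. 90 μg protein; from orchidectomy patients, stored at –70 °C, diluted in 0.1 M phosphate buffer) incubated with [7-3H]pregnenolone (400 nM) plus NADPH-generating system in phosphate buffer pH 7.4 under oxygen, 5 min, 34 °C, at four to five inhibitor concentrations. Reverse-phase HPLC with radioactivity counting; activity = conversion to 17α-hydroxypregnenolone plus DHEA. IC50 by nonlinear regression; duplicates, repeated at least once.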

[2] = target: T1, Steroid 17-alpha-hydroxylase/17,20 lyase; assay: Inhibition of human testicular steroid 17-alpha-hydroxylase
In short: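 Human testicular microsomes (orchidectomy tissue from untreated prostatic cancer patients, ca. 90 μg protein) incubated with [7-³H]pregnenolone (400 nM) plus NADPH-generating system in pH 7.4 phosphate buffer under oxygen, 5 min, 34 °C, with four to five inhibitor concentrations. Reverse-phase HPLC with radioactivity counting; activity = conversion to 17α-hydroxypregnenolone plus DHEA. Duplicates, repeated at least once; IC50 by nonlinear regression.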

IC50 [1] | IC50 [2] | Compound
5.98 µM |  | C[C@@H](CN=O)[C@H]1CC[C@H]2[C@@H]3CCC4=CC(=O)CC[C@]4(C)[C@H]3CC[C@]12C
9.98 µM |  | CC(N=N)[C@H]1CC[C@H]2[C@@H]3CC=C4C[C@@H](O)CC[C@]4(C)[C@H]3CC[C@]12C (stereo partly drawn)
 | 0.53 µM | CC(N=O)C1CCC2C3CC=C4C[C@@H](O)CC[C@]4(C)C3CC[C@]12C (stereo partly drawn) [1-((3S,10R,13S)-3-Hydroxy-10,13-dimethyl-2,3,4,7,8,9,10,11,12,13,14,15,16,17-tetradecahydro-1H-cyclopenta[a]phenanthren-17-yl)-ethanone oxime]
